According to ChEMBL document CHEMBL1144979, “Combinatorial modification of natural products: synthesis and in vitro analysis of derivatives of thiazole peptide antibiotic GE2270 A: A-ring modifications” (Bioorg Med Chem Lett, 2003):
In brackets after ≈: the same amount, converted by molar mass.

Assays:
Format in all cases: functional
Enterococcus faecium = experiment: In vitro antibacterial activity against Vancomycin-susceptible Enterococcus faecium BM4147.1
Procedure, shortened: (§1)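 MICs by NCCLS broth dilution guidelines, modified by adding 0.02% bovine serum albumin to the growth medium; purified, resynthesized compounds tested against the expanded bacterial panel.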

Enterococcus faecalis = experiment: In vitro antibacterial activity against Vancomycin-resistant Enterococcus faecalis ATCC 51299
Staphylococcus aureus [1] = experiment: In vitro antibacterial activity against methicillin sensitive Staphylococcus aureus ATCC 25923; procedure, shortened: as §1
Staphylococcus aureus [2] = experiment: In vitro antibacterial activity against methicillin resistant Staphylococcus aureus (MRSA) ATCC 33591
Escherichia coli = experiment: In vitro antibacterial activity against Escherichia coli (A G100B); procedure, shortened: as §1
Haemophilus influenzae [3] = experiment: In vitro antibacterial activity against Haemophilus influenzae (ATTC31517); procedure, shortened: as §1
[4] = system: Staphylococcus epidermidis; experiment: In vitro antibacterial activity against Staphylococcus epidermidis (ATCC 12228); procedure, shortened: as §1
Streptococcus pneumoniae = experiment: In vitro antibacterial activity against Streptococcus pneumoniae (ATTC49619); procedure, shortened: as §1
Streptococcus pyogenes = experiment: In vitro antibacterial activity against Streptococcus pyogenes (ATTC19615); procedure, shortened: as §1
Haemophilus influenzae [5] = experiment: In vitro antibacterial activity against Haemophilus influenzae (acr, LS-2); procedure, shortened: as §1

| Structure (SMILES) | MIC (Enterococcus faecium) [µg/mL] | MIC (Enterococcus faecalis) [µg/mL] | MIC (Staphylococcus aureus [1]) [µg/mL] | MIC (Staphylococcus aureus [2]) [µg/mL] | MIC (Escherichia coli) [µg/mL] | MIC (Haemophilus influenzae [3]) [µg/mL] | MIC [4] [µg/mL] | MIC (Streptococcus pneumoniae) [µg/mL] | MIC (Streptococcus pyogenes) [µg/mL] | MIC (Haemophilus influenzae [5]) [µg/mL] |
| --- | --- | --- | --- | --- | --- | --- | --- | --- | --- | --- |
| CNC(=O)C[C@@H]1NC(=O)c2csc(n2)-c2ccc(-c3nc(C(=O)NCCC[N+]4([O-])CCOCC4)cs3)nc2-c2csc(n2)-c2csc(n2)C(C(O)c2ccccc2)NC(=O)CNC(=O)c2nc(sc2COC)[C@H](C(C)C)NC(=O)c2nc1sc2C (stereo partly specified) | 1 (≈ 0.789 µM) | 2 (≈ 1.58 µM) | 2 (≈ 1.58 µM) | 2 (≈ 1.58 µM) |  |  |  |  |  |  |
| CNC(=O)C[C@@H]1NC(=O)c2csc(n2)-c2ccc(-c3nc(C(=O)NCCO)cs3)nc2-c2csc(n2)-c2csc(n2)C(C(O)c2ccccc2)NC(=O)CNC(=O)c2nc(sc2COC)[C@H](C(C)C)NC(=O)c2nc1sc2C (stereo partly specified) | 0.03 (≈ 0.0257 µM) | 0.03 (≈ 0.0257 µM) | 0.06 (≈ 0.0514 µM) | 0.125 (≈ 0.107 µM) |  |  |  |  |  |  |
| CNC(=O)C[C@@H]1NC(=O)c2csc(n2)-c2ccc(-c3nc(C(=O)N4CC(C(N)=O)C4)cs3)nc2-c2csc(n2)-c2csc(n2)C(C(O)c2ccccc2)NC(=O)CNC(=O)c2nc(sc2COC)[C@H](C(C)C)NC(=O)c2nc1sc2C (stereo partly specified) |  |  |  | 0.06 (≈ 0.0497 µM) |  |  |  |  |  |  |
| CNC(=O)C[C@@H]1NC(=O)c2csc(n2)-c2ccc(-c3nc(COC(=O)NCCCC(=O)O)cs3)nc2-c2csc(n2)-c2csc(n2)C(C(O)c2ccccc2)NC(=O)CNC(=O)c2nc(sc2COC)[C@H](C(C)C)NC(=O)c2nc1sc2C (stereo partly specified) | 0.06 (≈ 0.0484 µM) | 0.125 (≈ 0.101 µM) | 0.25 (≈ 0.202 µM) | 0.125 (≈ 0.101 µM) | > 16 | 16 (≈ 12.9 µM) | 0.25 (≈ 0.202 µM) | 2 (≈ 1.61 µM) | 8 (≈ 6.45 µM) | 4 (≈ 3.22 µM) |
| CNC(=O)C[C@@H]1NC(=O)c2csc(n2)-c2ccc(-c3nc(C(=O)NCCCCCC(=O)O)cs3)nc2-c2csc(n2)-c2csc(n2)C(C(O)c2ccccc2)NC(=O)CNC(=O)c2nc(sc2COC)[C@H](C(C)C)NC(=O)c2nc1sc2C (stereo partly specified) | 0.03 (≈ 0.0242 µM) | 0.03 (≈ 0.0242 µM) | 0.06 (≈ 0.0484 µM) | 0.015 (≈ 0.0121 µM) |  |  |  |  |  |  |
| CNC(=O)C[C@@H]1NC(=O)c2csc(n2)-c2ccc(-c3nc(C(=O)N4CC(C(=O)N[C@H](CCC(=O)O)C(=O)O)C4)cs3)nc2-c2csc(n2)-c2csc(n2)C(C(O)c2ccccc2)NC(=O)CNC(=O)c2nc(sc2COC)[C@H](C(C)C)NC(=O)c2nc1sc2C (stereo partly specified) |  |  | > 32 | > 32 |  |  |  |  |  |  |
| CNC(=O)C[C@@H]1NC(=O)c2csc(n2)-c2ccc(-c3nc(C(=O)NCCCN)cs3)nc2-c2csc(n2)-c2csc(n2)C(C(O)c2ccccc2)NC(=O)CNC(=O)c2nc(sc2COC)[C@H](C(C)C)NC(=O)c2nc1sc2C (stereo partly specified) | 2 (≈ 1.69 µM) | 2 (≈ 1.69 µM) | 1 (≈ 0.846 µM) | 1 (≈ 0.846 µM) |  |  |  |  |  |  |
| CNC(=O)C[C@@H]1NC(=O)c2csc(n2)-c2ccc(-c3nc(C(=O)NCCC(=O)O)cs3)nc2-c2csc(n2)-c2csc(n2)C(C(O)c2ccccc2)NC(=O)CNC(=O)c2nc(sc2COC)[C@H](C(C)C)NC(=O)c2nc1sc2C (stereo partly specified) | 0.06 (≈ 0.0501 µM) | 0.06 (≈ 0.0501 µM) | 0.5 (≈ 0.418 µM) | 0.5 (≈ 0.418 µM) |  |  |  |  |  |  |
| CNC(=O)C[C@@H]1NC(=O)c2csc(n2)-c2ccc(-c3nc(C(=O)NCCCCN=C(N)N)cs3)nc2-c2csc(n2)-c2csc(n2)C(C(O)c2ccccc2)NC(=O)CNC(=O)c2nc(sc2COC)[C@H](C(C)C)NC(=O)c2nc1sc2C (stereo partly specified) | 8 (≈ 6.46 µM) | 8 (≈ 6.46 µM) | 8 (≈ 6.46 µM) | 4 (≈ 3.23 µM) |  |  |  |  |  |  |
| CNC(=O)C[C@@H]1NC(=O)c2csc(n2)-c2ccc(-c3nc(C(=O)NCCCCO)cs3)nc2-c2csc(n2)-c2csc(n2)C(C(O)c2ccccc2)NC(=O)CNC(=O)c2nc(sc2COC)[C@H](C(C)C)NC(=O)c2nc1sc2C (stereo partly specified) | 0.06 (≈ 0.0501 µM) | 0.125 (≈ 0.104 µM) | 0.125 (≈ 0.104 µM) | 0.125 (≈ 0.104 µM) |  |  |  |  |  |  |
| CNC(=O)C[C@@H]1NC(=O)c2csc(n2)-c2ccc(-c3nc(C(=O)N[C@@H](CO)C(=O)N4CCC[C@H]4C(N)=O)cs3)nc2-c2csc(n2)-c2csc(n2)C(C(O)c2ccccc2)NC(=O)CNC(=O)c2nc(sc2COC)[C@H](C(C)C)NC(=O)c2nc1sc2C (stereo partly specified) |  |  |  | 0.25 (≈ 0.191 µM) |  |  |  |  |  |  |
| CNC(=O)C[C@@H]1NC(=O)c2csc(n2)-c2ccc(-c3nc(C(=O)NCCN)cs3)nc2-c2csc(n2)-c2csc(n2)C(C(O)c2ccccc2)NC(=O)CNC(=O)c2nc(sc2COC)[C@H](C(C)C)NC(=O)c2nc1sc2C (stereo partly specified) | 2 (≈ 1.71 µM) | 2 (≈ 1.71 µM) | 2 (≈ 1.71 µM) | 1 (≈ 0.857 µM) |  |  |  |  |  |  |
| CNC(=O)C[C@@H]1NC(=O)c2csc(n2)-c2ccc(-c3nc(C(=O)NCCN4CCOCC4)cs3)nc2-c2csc(n2)-c2csc(n2)C(C(O)c2ccccc2)NC(=O)CNC(=O)c2nc(sc2COC)[C@H](C(C)C)NC(=O)c2nc1sc2C (stereo partly specified) | 0.06 (≈ 0.0485 µM) | 0.06 (≈ 0.0485 µM) | 0.5 (≈ 0.404 µM) | 0.25 (≈ 0.202 µM) |  |  |  |  |  |  |
| CN[C@H](CC(C)C)C(=O)N[C@H]1C(=O)N[C@@H](CC(N)=O)C(=O)N[C@H]2C(=O)N[C@H]3C(=O)N[C@H](C(=O)N[C@H](C(=O)O)c4cc(O)cc(O)c4-c4cc3ccc4O)[C@H](O)c3ccc(c(Cl)c3)Oc3cc2cc(c3O[C@@H]2O[C@H](CO)[C@@H](O)[C@H](O)[C@H]2O[C@H]2C[C@](C)(N)[C@H](O)[C@H](C)O2)Oc2ccc(cc2Cl)[C@H]1O [VANCOMYCIN] |  | > 16 |  |  | > 16 | > 16 |  | 0.125 (≈ 0.0863 µM) | 0.25 (≈ 0.173 µM) | > 16 |
